Reference: article PMC7214649 (Clinical and Translational Science, 2020)
Where two headings read alike, the source gives them in different places. Values belong to the compound of their own block, whether it stands above or below them.

What was measured:
CYP3A = experiment: Ritonavir-venetoclax drug interaction study, observed exposure ratios; type: in vivo, human
Outline: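 20 female subjects, […], all drugs given orally; serial blood sampling for plasma levels of both the test compound and the CYP3A inhibitor. Validated assays had LLOQ 2.11 ng/mL (test compound) and 9.73 ng/mL (inhibitor), bias -4.7% to 7.1%, and CV 1.6% to 9.6%. Ratio is Cmax or AUC on coadministration over dosing alone; AUC96 runs 0–96 h postdose.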

[1] = type: in vivo, human
[2] = type: in vivo, human; remark: listed apart in the source
P-gp [3] = target: T1, P-gp (Homo sapiens, UniProt P08183); type: in vivo
[4] = fed conditions; cited from earlier work
P-gp [5] = target: T1, P-gp; details: single dose venetoclax 100 mg, female healthy volunteers; cited from earlier work
[6] = cited from earlier work
[7] = Cohort 1: venetoclax 10 mg with single dose ritonavir 50 mg vs venetoclax alone, period 1 day 1 vs period 2 day 1
[8] = Cohort 2: venetoclax 10 mg with single dose ritonavir 100 mg vs venetoclax alone, period 1 day 1 vs period 2 day 1
[9] = Cohort 3: venetoclax 10 mg with ritonavir 50 mg q.d. for 11 days vs venetoclax alone, multiple-dose effect, period 1 day 1 vs period 2 day 11

T1 sequence (P08183 whole entry): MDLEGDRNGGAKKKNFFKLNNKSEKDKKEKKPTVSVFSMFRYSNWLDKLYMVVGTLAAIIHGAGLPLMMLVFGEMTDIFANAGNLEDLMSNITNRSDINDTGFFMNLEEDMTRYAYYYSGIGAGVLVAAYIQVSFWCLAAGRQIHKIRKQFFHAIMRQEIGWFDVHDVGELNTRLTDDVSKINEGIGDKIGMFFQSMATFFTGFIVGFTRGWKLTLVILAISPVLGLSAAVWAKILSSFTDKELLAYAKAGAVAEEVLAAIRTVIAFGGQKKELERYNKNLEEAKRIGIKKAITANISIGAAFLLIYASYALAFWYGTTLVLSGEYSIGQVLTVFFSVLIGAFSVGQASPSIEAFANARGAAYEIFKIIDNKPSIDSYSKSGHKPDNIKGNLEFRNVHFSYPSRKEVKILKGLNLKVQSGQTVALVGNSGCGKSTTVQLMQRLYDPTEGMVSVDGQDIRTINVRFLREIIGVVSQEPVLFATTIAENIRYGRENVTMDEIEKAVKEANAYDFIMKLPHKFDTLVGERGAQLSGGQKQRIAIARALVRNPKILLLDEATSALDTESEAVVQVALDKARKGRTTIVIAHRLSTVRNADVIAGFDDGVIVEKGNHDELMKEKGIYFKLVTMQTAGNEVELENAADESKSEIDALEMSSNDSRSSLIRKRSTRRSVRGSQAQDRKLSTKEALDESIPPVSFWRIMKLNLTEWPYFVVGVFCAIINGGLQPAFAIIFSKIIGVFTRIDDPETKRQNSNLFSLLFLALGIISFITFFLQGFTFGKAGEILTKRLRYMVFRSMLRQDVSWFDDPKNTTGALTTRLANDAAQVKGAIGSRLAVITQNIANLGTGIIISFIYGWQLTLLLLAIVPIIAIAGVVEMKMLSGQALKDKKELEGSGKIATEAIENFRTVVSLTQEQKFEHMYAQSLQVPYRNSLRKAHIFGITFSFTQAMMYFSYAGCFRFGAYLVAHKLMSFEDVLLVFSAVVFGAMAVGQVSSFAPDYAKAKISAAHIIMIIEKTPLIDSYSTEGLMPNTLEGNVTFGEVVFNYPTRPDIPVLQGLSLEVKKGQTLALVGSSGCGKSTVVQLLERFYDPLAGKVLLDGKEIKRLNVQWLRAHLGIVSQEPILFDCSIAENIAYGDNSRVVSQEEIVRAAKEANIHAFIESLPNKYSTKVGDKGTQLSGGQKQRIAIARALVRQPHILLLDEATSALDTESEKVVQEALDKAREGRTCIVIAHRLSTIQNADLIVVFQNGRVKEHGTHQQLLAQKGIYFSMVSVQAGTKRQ

AUCinf ratio, Observed Central value (CYP3A; [7]): 6.1
Cmax ratio, Observed Central value (CYP3A; [7]): 2.4
AUCinf ratio, Observed Central value (CYP3A; [8]): 8.1
Cmax ratio, Observed Central value (CYP3A; [8]): 2.3
AUC96 ratio, Observed Central value (CYP3A; [9]): 7.9
Cmax ratio, Observed Central value (CYP3A; [9]): 2.4
CL BSV (between subject variability) ([1]; RTV-VEN model): 32.6 %CV
T50 BSV (between subject variability) ([1]; RTV-VEN model): 26.1 %CV
V2 BSV (between subject variability) ([1]; RTV-VEN model): 64 %CV
V2 (volume of central compartment) ([1]; RTV-VEN model final estimate): 26.8 L
V3 (volume of peripheral compartment) ([1]; RTV-VEN model final estimate): 83.5 L
Kamax (maximum absorption rate constant) ([1]; RTV-VEN model final estimate, time-dependent absorption): 4.76 day⁻¹
γ (shape factor) ([1]; RTV-VEN model, fixed, estimated value from venetoclax combined data): 5 (fixed ^*)
CL BSV (between subject variability) ([2]; VEN-DIG model): 22 %CV
ALAG (absorption lag time) ([2]; VEN-DIG model final estimate): 1.72 h
Ka (first-order absorption rate constant) ([2]; VEN-DIG model final estimate): 0.209 h⁻¹
V2 (volume of central compartment) ([2]; VEN-DIG model final estimate): 19.1 L
V3 (volume of peripheral compartment) ([2]; VEN-DIG model final estimate): 25.4 L
IC50 (P-gp [3]): 0.377 µM
Compound: CC1(C)CCC(CN2CCN(c3ccc(C(=O)NS(=O)(=O)c4ccc(NCC5CCOCC5)c([N+](=O)[O-])c4)c(Oc4cnc5[nH]ccc5c4)c3)CC2)=C(c2ccc(Cl)cc2)C1 [venetoclax, Venetoclax]
half-life [4]: ~ 15 hours

CL BSV (between subject variability) ([2]; VEN-DIG model): 12.3 %CV
V2 BSV (between subject variability) ([2]; VEN-DIG model): 28.9 %CV
ALAG (absorption lag time) ([2]; VEN-DIG model final estimate): 0.536 h
Fe (fraction of administered drug excreted into the urine) ([2]; VEN-DIG model final estimate): 0.438%
Ka (first-order absorption rate constant) ([2]; VEN-DIG model final estimate): 0.777 h⁻¹
V2 (volume of central compartment) ([2]; VEN-DIG model final estimate): 150 L
V3 (volume of peripheral compartment) ([2]; VEN-DIG model final estimate): 592 L
clearance ([2]; female, human, plasma, oral): 262 mL/min
increase of digoxin bioavailability (P-gp [3]; with venetoclax): 8%
Compound: C[C@H]1O[C@@H](O[C@H]2[C@@H](O)C[C@H](O[C@H]3[C@@H](O)C[C@H](O[C@H]4CC[C@@]5(C)[C@H](CC[C@@H]6[C@@H]5C[C@@H](O)[C@]5(C)[C@@H](C7=CC(=O)OC7)CC[C@]65O)C4)O[C@@H]3C)O[C@@H]2C)C[C@H](O)[C@@H]1O [digoxin]
changes in digoxin half-life or renal clearance (P-gp [5]): no changes
increase in digoxin AUC (P-gp [5]): 9%
increase in digoxin Cmax (P-gp [5]): 35%
absolute bioavailability [6]: ~ 80%

CL BSV (between subject variability) ([1]; RTV-VEN model): 17.9 %CV
V2 BSV (between subject variability) ([1]; RTV-VEN model): 54.7 %CV
V2 (volume of central compartment) ([1]; RTV-VEN model final estimate): 30.7 L
Ka (absorption rate constant) ([1]; RTV-VEN model final estimate, first-order absorption): 1.17 day⁻¹
Compound: CC(C)c1nc(CN(C)C(=O)N[C@H](C(=O)N[C@@H](Cc2ccccc2)C[C@H](O)[C@H](Cc2ccccc2)NC(=O)OCc2cncs2)C(C)C)cs1 [ritonavir]
